From PMC5652008 (EBioMedicine, 2017)
Square brackets hold non-standard residues; d marks the D form. Peptide text beside a SMILES is read from it. * marks the point of attachment. Succinyl(4-O-cholesteryl) = CC(C)CCC[C@@H](C)[C@H]1CC[C@H]2[C@@H]3CC=C4C[C@@H](OC(=O)CCC(=O)*)CC[C@]4(C)[C@H]3CC[C@]12C; Sta = CC(C)C[C@H](N)[C@@H](O)CC(=O)O

Tests used:
BACE2 = target: T1, BACE2 (Homo sapiens, UniProt Q9Y5Z0); assay: SPR binding assay on immobilized BACE2; settings: BACE2 surface, 18 °C, pH 4.5
T1 sequence (Q9Y5Z0 20-465): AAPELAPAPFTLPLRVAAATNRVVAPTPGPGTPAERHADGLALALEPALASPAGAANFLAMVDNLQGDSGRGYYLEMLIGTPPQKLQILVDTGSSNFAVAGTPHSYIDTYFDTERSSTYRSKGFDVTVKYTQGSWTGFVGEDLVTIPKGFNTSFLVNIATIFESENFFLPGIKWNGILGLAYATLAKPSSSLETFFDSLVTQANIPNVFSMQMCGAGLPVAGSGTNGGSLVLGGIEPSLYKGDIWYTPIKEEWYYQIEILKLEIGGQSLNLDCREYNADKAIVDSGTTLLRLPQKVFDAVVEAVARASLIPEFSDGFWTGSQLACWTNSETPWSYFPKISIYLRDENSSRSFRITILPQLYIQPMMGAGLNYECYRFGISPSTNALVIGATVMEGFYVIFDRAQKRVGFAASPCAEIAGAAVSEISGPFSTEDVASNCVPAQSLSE
Method in brief: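 Binding was run at 18 °C in the same buffer, either single-cycle (5 concentrations) or multi-cycle (10 concentrations), twofold dilutions, against an activated/deactivated reference surface.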

BACE1 [1] = target: T2, BACE1 (Homo sapiens, UniProt P56817); assay: Cell-based Aβ lowering IC50 assay
T2 sequence (P56817 46-501): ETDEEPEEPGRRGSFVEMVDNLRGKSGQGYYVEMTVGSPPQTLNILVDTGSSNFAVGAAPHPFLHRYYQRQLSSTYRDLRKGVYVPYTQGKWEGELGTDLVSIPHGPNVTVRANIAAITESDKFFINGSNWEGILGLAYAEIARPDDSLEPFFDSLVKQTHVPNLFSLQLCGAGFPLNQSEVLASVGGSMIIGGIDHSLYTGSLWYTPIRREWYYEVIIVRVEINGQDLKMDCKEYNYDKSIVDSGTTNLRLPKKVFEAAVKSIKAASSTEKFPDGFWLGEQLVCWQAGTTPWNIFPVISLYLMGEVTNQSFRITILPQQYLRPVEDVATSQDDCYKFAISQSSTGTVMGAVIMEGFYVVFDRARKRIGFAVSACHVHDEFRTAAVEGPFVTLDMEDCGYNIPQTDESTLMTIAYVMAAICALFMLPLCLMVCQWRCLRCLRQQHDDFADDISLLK
Method in brief: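 Test compounds, free or Brain Shuttle-coupled, added in serial dilutions to HEK293 cells stably expressing wild-type human APP695, grown in Iscove's medium with 10% FBS to ~80% confluency. Construct dilution buffers served as control. Overnight at 37 °C, 5% CO2. Supernatant Aβ40 read by AlphaLISA: acceptor beads 1 h, then streptavidin donor beads 30 min, both at RT; emission at 615 nm. Compared with vehicle-treated cells; mean ± SEM.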

BACE1 [2] = target: T2, BACE1; assay: SPR binding assay on immobilized BACE1
Method in brief: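 SPR at 18 °C in the immobilization buffer. Peptide titrations used 2-fold dilution steps, run either as single-cycle kinetics (5 concentrations) or multi-cycle kinetics (10 concentrations). Two protein surfaces and an activated/deactivated CM5 reference surface were measured in parallel on one sensor.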

plasma Aβ = assay: Plasma Aβ40 after single i.v. dose in mice; type: in vivo, C57BL/6 J mice; settings: 5 h post dose
Method in brief: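 Nine-week-old female mice received one i.v. injection of test compound at 0.003–3 mg/kg, with the buffer alone as vehicle control; three animals per group. Under anaesthesia, blood was collected into EDTA tubes, spun 8 min at 1600 × g, and plasma diluted 1:10 in 0.2% diethanolamine before solid-phase extraction.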

[3] = system: Aβ production in human stem-cell derived neurons; assay: Human neural stem cell-based Aβ40 inhibition assay; settings: 48 h incubation
Method in brief: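 Neurons differentiated from SB-AD3 human iPSCs (healthy adult donor fibroblasts) via embryoid bodies and dual SMAD inhibition. Doses 0.128–10,000 nM (three independent differentiations) or 0.001024–80 nM (one differentiation), two technical replicates per dose. Vehicle was histidine/NaCl/1.3 mM hydroxypropyl-β-cyclodextrin for peptides and DMSO for small molecules. Aβ40 read by AlphaLISA at 615 nm, compared with vehicle-treated cells; means ± SEM.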

[4] = target: T3, N-terminal T7-tagged BACE2 (amino acids 20-465) (UniProt Q9Y5Z0 20-465); assay: SPR
T3 sequence: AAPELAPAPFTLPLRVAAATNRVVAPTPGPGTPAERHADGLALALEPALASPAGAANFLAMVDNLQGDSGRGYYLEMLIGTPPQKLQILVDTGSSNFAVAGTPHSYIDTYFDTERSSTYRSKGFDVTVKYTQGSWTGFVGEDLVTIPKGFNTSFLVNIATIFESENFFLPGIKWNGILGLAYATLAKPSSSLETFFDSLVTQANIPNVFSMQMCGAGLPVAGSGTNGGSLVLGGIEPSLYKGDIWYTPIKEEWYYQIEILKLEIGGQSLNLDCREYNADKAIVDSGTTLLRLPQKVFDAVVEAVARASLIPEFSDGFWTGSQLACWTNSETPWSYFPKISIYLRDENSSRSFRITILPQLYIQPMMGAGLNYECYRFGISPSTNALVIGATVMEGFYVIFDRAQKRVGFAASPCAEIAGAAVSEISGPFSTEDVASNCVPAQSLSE

[5] = target: Beta-secretase 1 (BACE1), C-terminal His-tagged full length; assay: SPR
[6] = target: BACE1 ectodomain mutant protein (A14-T454, K307A) (UniProt P56817 14-454, K307A); assay: crystal structure
Sequence of BACE1 ectodomain mutant protein (A14-T454, K307A) (P56817 14-454 K307A): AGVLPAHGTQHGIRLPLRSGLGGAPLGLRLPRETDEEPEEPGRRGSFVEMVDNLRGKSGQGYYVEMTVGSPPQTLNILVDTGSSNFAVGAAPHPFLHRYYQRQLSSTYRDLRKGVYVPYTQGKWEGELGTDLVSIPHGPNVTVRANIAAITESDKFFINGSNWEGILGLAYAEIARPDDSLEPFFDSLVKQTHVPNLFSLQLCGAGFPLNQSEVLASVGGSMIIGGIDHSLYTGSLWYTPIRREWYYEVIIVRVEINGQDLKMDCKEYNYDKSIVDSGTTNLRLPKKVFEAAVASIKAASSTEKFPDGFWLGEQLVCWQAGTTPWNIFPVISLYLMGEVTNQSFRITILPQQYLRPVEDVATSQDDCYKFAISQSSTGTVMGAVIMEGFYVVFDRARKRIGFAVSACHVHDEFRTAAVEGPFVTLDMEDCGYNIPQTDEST

Molecule: CC(C)C[C@H](NC(=O)[C@H](CC(N)=O)NC(=O)[C@@H](NC(=O)[C@@H](N)CCC(=O)O)C(C)C)[C@@H](O)CC(=O)N[C@H](C(=O)N[C@@H](C)C(=O)N[C@@H](CCC(=O)O)C(=O)N1CCC[C@@H]1C(N)=O)C(C)C [Pep#1, Glu-Val-Asn-Sta-Val-Ala-Glu-DPro-NH2] (H-EVN[Sta]VAE[dP]-NH2; N-terminus assumed)
- kon (BACE2): 2.7–3.1·10^3 1/Ms
- IC50 (BACE1 [1]): > 40 µM
- kon (BACE1 [2]; BACE1 surface, 18 °C, pH 4.5): 2.5–4.0·10^3 1/Ms
- Selectivity for BACE1 (BACE1 [2]; ratio KD(BACE2)/KD(BACE1)): > 280

Molecule: CC[C@H](C)[C@H](NC(=O)[C@H](Cc1ccccc1)NC(=O)[C@H](Cc1ccc(O)cc1)NC(=O)[C@@H]1CCCN1C(=O)[C@H](Cc1ccc(O)cc1)NC(=O)CNC(=O)CNC(=O)CN)C(=O)N1CCC[C@H]1C(=O)N[C@H](CCCCN)C(=O)NCC(=O)N[C@H](CCCCN)C(=O)NCC(=O)N[C@@H](CCC(=O)O)C(=O)N[C@H](C(=O)N[C@@H](CC(N)=O)C(=O)N[C@@H](CC(C)C)[C@@H](O)CC(=O)N[C@H](C(=O)N[C@@H](C)C(=O)N[C@@H](CCC(=O)O)C(=O)N1CCC[C@@H]1C(=O)N[C@@H](CCCCNC(=O)CCC(=O)O[C@H]1CC[C@@]2(C)C(=CC[C@H]3[C@@H]4CC[C@H]([C@H](C)CCCC(C)C)[C@@]4(C)CC[C@@H]32)C1)C(N)=O)C(C)C)C(C)C [Pep#14, Gly-Gly-Gly-Tyr-Pro-Tyr-Phe-Ile-Pro-DLys-Gly-DLys-Gly-Glu-Val-Asn-Sta-Val-Ala-Glu-DPro-Lys(Chol'ester’)-NH2] (H-GGGYPYFIP[dK]G[dK]GEVN[Sta]VAE[dP]K(Succinyl(4-O-cholesteryl))-NH2; N-terminus assumed)
- Aβ40 production inhibition in HEK293 APP cells (BACE1 [1]; 16 h / overnight incubation): blocked production of Aβ40
- Plasma Aβ40 inhibition (plasma Aβ; 0.003-3 mg/kg i.v., uncoupled peptides): Dose-dependent inhibition
- Plasma Aβ level reduction (plasma Aβ; 3 mg/kg i.v., uncoupled peptide): 51%
- Aβ production inhibition in human stem-cell derived neurons [3]: able to reduce the Aβ production

Molecule: Ac-YPYFLPISAK-NH2 [Pep#6]
- Kd [4]: 66 µM
- Kd [5]: 25 µM

Molecule: Ac-ALYPYFLPISAK-NH2 [Pep#6a]
- binding result [6]: binds
